How the values were obtained:
[1] = target: Mitogen-activated protein kinase 10 (Homo sapiens) (UniProt P53779); assay: Inhibition of human JNK3 (28 to 422 amino acid residues) assessed as enzyme activity at 10 uM by KINOMEScan assay; design: scale not given: the % may be the effect or the level left
In short: (§1)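 Competition binding screen on a 100-kinase KINOMEscan panel, compound tested at a single 10 μM concentration. Primary binding read-out expressed as % Ctrl = (test compound signal − positive control signal)/(negative control signal − positive control signal) × 100, with lower values meaning stronger binding.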

[2] = target: High affinity nerve growth factor receptor (Homo sapiens) (UniProt P04629); assay: Inhibition of human TRKA (475 to 790 amino acid residues) assessed as enzyme activity at 10 uM by KINOMEScan assay; design: scale not given: the % may be the effect or the level left
In short: (§2)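 Commercial KINOMEscan binding panel of 100 kinases, test compound at 10 μM. Results are primary-screen binding interactions expressed as % Ctrl = (test compound signal − positive control signal)/(negative control signal − positive control signal) × 100. Lower % Ctrl means stronger binding.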

[3] = target: Serine/threonine-protein kinase DCLK1 (Homo sapiens) (UniProt O15075); assay: Inhibition of human DCAMKL1 (270 to 662 amino acid residues) assessed as enzyme activity at 10 uM by KINOMEScan assay; design: scale not given: the % may be the effect or the level left; in short: as §1
[4] = target: Proto-oncogene tyrosine-protein kinase receptor Ret (Homo sapiens) (UniProt P07949); assay: Inhibition of human RET (713 to 1014 amino acid residues) expressed in bacterial system assessed as enzyme activity at 10 uM by KINOMEScan assay; design: scale not given: the % may be the effect or the level left; in short: as §2
[5] = target: Mitogen-activated protein kinase 8 (Homo sapiens) (UniProt P45983); assay: Inhibition of full length human JNK1 assessed as enzyme activity at 10 uM by KINOMEScan assay; design: scale not given: the % may be the effect or the level left; in short: as §1
[6] = target: Serine/threonine-protein kinase PAK 1 (Homo sapiens) (UniProt Q13153); assay: Inhibition of human PAK1 (149 to 545 amino acid residues) expressed in bacterial system assessed as enzyme activity at 10 uM by KINOMEScan assay; design: scale not given: the % may be the effect or the level left; in short: as §1
[7] = target: Cyclin-dependent kinase (Homo sapiens) (UniProt P06493+P11802+P24941+Q00535+Q00534+P50613+Q00526+Q00536+Q07002+P49336+Q00537+P21127+Q96Q40+Q9BWU1+O94921+P50750+Q15131+Q14004+Q8IZL9+Q9NYV4); assay: Share of MOE computational kinase hits for CDK
[8] = target: Insulin receptor (Homo sapiens) (UniProt P06213); assay: Inhibition of human INSR (997 to 1318 amino acid residues) assessed as enzyme activity at 10 uM by KINOMEScan assay; design: scale not given: the % may be the effect or the level left; in short: as §1
[9] = target: Ephrin type-A receptor 2 (Homo sapiens) (UniProt P29317); assay: Inhibition of human EPHA2 (593 to 891 amino acid residues) assessed as enzyme activity at 10 uM by KINOMEScan assay expressed in bacterial system assessed as enzyme activity at 10 uM by KINOMEScan assay; design: scale not given: the % may be the effect or the level left; in short: as §2
[10] = target: SRSF protein kinase 3 (Homo sapiens) (UniProt Q9UPE1); assay: Inhibition of human SRPK3 (41 to 567 amino acid residues) expressed in bacterial system assessed as enzyme activity at 10 uM by KINOMEScan assay; design: scale not given: the % may be the effect or the level left
In short: (§3)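 Single-concentration competition binding screen (KINOMEscan) across a 100-kinase panel at 10 μM. Primary binding read-out is reported as % of control: (test signal − positive-control signal)/(negative-control signal − positive-control signal) × 100. Lower values indicate stronger binding.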

[11] = target: Hepatocyte growth factor receptor (Homo sapiens) (UniProt P08581); assay: Inhibition of human MET (1010 to 1367 amino acid residues) expressed in bacterial system assessed as enzyme activity at 10 uM by KINOMEScan assay; design: scale not given: the % may be the effect or the level left; in short: as §2
[12] = target: Death-associated protein kinase 1 (Homo sapiens) (UniProt P53355); assay: Share of MOE computational kinase hits for DAPK
[13] = target: Inhibitor of nuclear factor kappa-B kinase subunit beta (Homo sapiens) (UniProt O14920); assay: Inhibition of full length human IKK-beta assessed as enzyme activity at 10 uM by KINOMEScan assay; design: scale not given: the % may be the effect or the level left; in short: as §1
[14] = target: Aurora kinase A (Homo sapiens) (UniProt O14965); assay: Inhibition of human AURKA (122 to 401 amino acid residues) assessed as enzyme activity at 10 uM by KINOMEScan assay; design: scale not given: the % may be the effect or the level left; in short: as §1
[15] = target: Dual specificity mitogen-activated protein kinase kinase 2 (Homo sapiens) (UniProt P36507); assay: Inhibition of full length human MEK2 assessed as enzyme activity at 10 uM by KINOMEScan assay; design: scale not given: the % may be the effect or the level left; in short: as §1
[16] = target: Serine/threonine-protein kinase STK11 (Homo sapiens) (UniProt Q15831); assay: Inhibition of full length human LKB1 expressed in bacterial system assessed as enzyme activity at 10 uM by KINOMEScan assay; design: scale not given: the % may be the effect or the level left; in short: as §2
[17] = target: Phosphatidylinositol 4,5-bisphosphate 3-kinase catalytic subunit gamma isoform (Homo sapiens) (UniProt P48736); assay: Inhibition of human PIK3CG (144 to 1102 amino acid residues) assessed as enzyme activity at 10 uM by KINOMEScan assay; design: scale not given: the % may be the effect or the level left; in short: as §3
[18] = target: Ribosomal protein S6 kinase alpha-2 (Homo sapiens) (UniProt Q15349); assay: Inhibition of human RSK2 Kin.Dom.1-N-terminal (1 to 394 amino acid residues) assessed as enzyme activity at 10 uM by KINOMEScan assay; design: scale not given: the % may be the effect or the level left; in short: as §3
[19] = target: Atypical kinase COQ8A, mitochondrial (Homo sapiens) (UniProt Q8NI60); assay: Inhibition of full length human ADCK3 expressed in bacterial system assessed as enzyme activity at 10 uM by KINOMEScan assay; design: scale not given: the % may be the effect or the level left; in short: as §2
[20] = tested on: Tyrosine-protein kinase ABL1 (Homo sapiens), P00519 [E255K]; assay: Inhibition of human ABL1 kinase E255K mutant phosphorylation (229 to 512 amino acid residues) assessed as enzyme activity at 10 uM by KINOMEScan assay; design: scale not given: the % may be the effect or the level left; in short: as §1
[21] = target: Serine/threonine-protein kinase pim-3 (Homo sapiens) (UniProt Q86V86); assay: Inhibition of PIM3 (unknown origin)
[22] = target: Tyrosine-protein kinase ABL1 (Homo sapiens) (UniProt P00519); assay: Inhibition of human ABL1 kinase phosphorylation (229 to 512 amino acid residues) assessed as enzyme activity at 10 uM by KINOMEScan assay; design: scale not given: the % may be the effect or the level left; in short: as §1
[23] = target: Tyrosine-protein kinase ZAP-70 (Homo sapiens) (UniProt P43403); assay: Inhibition of human ZAP70 (20 to 299 amino acid residues) assessed as enzyme activity at 10 uM by KINOMEScan assay; design: scale not given: the % may be the effect or the level left; in short: as §2
[24] = target: cAMP-dependent protein kinase catalytic subunit alpha (Homo sapiens) (UniProt P17612); assay: Inhibition of human PKAC-alpha (10 to 351 amino acid residues) expressed in bacterial system assessed as enzyme activity at 10 uM by KINOMEScan assay; design: scale not given: the % may be the effect or the level left; in short: as §3
[25] = target: Serine/threonine-protein kinase B-raf (Homo sapiens) (UniProt P15056); assay: Inhibition of human BRAF (429 to 741 amino acid residues) assessed as enzyme activity at 10 uM by KINOMEScan assay; design: scale not given: the % may be the effect or the level left; in short: as §1
[26] = target: Serine/threonine-protein kinase ULK2 (Homo sapiens) (UniProt Q8IYT8); assay: Inhibition of human ULK2 (1 to 301 amino acid residues) assessed as enzyme activity at 10 uM by KINOMEScan assay; design: scale not given: the % may be the effect or the level left; in short: as §3

Chain of Dual specificity mitogen-activated protein kinase kinase 2 (Homo sapiens) (P36507 whole entry): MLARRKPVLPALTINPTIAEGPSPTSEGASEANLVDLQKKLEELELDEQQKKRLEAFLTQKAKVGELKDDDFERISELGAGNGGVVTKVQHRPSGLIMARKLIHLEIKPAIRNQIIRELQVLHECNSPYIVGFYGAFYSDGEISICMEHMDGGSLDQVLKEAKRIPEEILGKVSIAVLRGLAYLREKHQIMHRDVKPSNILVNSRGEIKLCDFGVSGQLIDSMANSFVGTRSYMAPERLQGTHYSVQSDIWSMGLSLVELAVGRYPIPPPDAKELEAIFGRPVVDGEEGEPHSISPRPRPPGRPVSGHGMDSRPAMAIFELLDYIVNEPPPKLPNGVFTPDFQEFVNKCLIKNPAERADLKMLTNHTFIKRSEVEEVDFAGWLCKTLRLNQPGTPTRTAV
Chain of Tyrosine-protein kinase ABL1 (Homo sapiens), P00519 [E255K] (P00519 whole entry E255K, the tested form may be a part): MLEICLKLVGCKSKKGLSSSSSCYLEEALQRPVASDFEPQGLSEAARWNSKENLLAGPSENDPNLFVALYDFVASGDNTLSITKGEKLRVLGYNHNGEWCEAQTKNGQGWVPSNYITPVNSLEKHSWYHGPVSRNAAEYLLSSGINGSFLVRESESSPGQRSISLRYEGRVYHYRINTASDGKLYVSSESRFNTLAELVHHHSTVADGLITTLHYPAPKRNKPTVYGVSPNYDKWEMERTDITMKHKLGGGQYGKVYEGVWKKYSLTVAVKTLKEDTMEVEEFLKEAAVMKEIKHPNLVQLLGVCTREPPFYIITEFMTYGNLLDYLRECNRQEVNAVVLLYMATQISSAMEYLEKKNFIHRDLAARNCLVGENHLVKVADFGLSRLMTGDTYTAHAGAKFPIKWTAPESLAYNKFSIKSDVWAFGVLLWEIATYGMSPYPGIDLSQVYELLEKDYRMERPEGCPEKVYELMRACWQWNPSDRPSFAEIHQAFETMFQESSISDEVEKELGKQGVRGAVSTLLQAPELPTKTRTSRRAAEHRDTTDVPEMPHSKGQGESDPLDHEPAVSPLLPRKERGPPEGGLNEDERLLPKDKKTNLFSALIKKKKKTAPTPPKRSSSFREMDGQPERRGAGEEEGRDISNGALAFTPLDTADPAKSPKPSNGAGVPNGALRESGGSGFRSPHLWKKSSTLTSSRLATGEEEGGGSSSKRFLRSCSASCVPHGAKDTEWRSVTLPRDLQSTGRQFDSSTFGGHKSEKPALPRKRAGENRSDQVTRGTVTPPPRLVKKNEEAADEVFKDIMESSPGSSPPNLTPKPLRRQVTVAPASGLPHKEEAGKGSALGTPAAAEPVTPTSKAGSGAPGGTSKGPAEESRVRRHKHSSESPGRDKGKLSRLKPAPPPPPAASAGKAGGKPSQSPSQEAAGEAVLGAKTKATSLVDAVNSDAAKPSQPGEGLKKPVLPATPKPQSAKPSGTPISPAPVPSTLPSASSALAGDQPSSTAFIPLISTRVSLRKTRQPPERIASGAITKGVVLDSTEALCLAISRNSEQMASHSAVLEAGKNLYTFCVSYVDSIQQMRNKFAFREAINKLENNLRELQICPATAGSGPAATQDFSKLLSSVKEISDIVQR
Chain of Tyrosine-protein kinase ABL1 (Homo sapiens) (P00519 whole entry, the tested form may be a part): as the sequence (P00519 whole entry E255K, the tested form may be a part) above, with K255E counted along it
Chain of Tyrosine-protein kinase ZAP-70 (Homo sapiens) (P43403 whole entry, the tested form may be a part): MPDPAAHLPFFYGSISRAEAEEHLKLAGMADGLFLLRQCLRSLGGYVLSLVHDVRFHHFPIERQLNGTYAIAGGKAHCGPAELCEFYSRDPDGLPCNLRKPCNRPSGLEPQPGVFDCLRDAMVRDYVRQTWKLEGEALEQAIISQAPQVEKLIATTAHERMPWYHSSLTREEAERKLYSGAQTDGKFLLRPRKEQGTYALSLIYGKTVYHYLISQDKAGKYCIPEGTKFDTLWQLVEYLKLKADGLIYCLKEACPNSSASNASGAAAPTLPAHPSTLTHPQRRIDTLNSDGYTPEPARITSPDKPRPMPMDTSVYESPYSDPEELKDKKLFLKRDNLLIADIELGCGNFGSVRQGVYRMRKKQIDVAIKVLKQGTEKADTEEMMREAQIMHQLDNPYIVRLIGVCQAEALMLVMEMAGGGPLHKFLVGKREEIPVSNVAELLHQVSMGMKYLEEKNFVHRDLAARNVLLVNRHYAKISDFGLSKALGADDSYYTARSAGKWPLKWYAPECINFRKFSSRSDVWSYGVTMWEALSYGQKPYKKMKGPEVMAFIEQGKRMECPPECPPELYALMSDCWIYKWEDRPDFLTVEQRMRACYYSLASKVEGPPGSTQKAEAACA
Chain of Serine/threonine-protein kinase PAK 1 (Homo sapiens) (Q13153 whole entry, the tested form may be a part): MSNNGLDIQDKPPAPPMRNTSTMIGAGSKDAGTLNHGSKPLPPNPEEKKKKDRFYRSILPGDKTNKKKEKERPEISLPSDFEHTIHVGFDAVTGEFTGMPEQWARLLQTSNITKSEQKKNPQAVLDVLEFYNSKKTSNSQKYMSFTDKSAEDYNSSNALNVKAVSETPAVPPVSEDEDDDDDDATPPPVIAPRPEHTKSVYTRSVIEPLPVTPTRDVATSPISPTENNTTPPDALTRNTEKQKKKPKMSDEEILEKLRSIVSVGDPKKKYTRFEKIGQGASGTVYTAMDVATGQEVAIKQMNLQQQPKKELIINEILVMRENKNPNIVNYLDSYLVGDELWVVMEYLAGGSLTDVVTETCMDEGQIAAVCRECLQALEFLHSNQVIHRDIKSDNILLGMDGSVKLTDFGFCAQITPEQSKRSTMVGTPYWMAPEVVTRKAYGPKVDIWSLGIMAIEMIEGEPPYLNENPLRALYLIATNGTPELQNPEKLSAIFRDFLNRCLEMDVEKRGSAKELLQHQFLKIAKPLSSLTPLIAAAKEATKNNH
Chain of Aurora kinase A (Homo sapiens) (O14965 whole entry, the tested form may be a part): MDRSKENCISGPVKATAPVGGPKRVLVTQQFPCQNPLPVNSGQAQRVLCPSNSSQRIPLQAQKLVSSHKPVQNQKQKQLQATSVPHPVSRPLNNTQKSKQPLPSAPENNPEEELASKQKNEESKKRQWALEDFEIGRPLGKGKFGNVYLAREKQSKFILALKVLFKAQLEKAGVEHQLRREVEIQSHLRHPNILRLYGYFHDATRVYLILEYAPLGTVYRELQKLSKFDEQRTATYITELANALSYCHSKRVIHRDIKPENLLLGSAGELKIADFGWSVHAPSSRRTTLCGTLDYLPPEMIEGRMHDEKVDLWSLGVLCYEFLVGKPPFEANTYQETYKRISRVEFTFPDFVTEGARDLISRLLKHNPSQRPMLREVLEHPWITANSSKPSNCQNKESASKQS
Chain of Insulin receptor (Homo sapiens) (P06213 28-758 limits assumed): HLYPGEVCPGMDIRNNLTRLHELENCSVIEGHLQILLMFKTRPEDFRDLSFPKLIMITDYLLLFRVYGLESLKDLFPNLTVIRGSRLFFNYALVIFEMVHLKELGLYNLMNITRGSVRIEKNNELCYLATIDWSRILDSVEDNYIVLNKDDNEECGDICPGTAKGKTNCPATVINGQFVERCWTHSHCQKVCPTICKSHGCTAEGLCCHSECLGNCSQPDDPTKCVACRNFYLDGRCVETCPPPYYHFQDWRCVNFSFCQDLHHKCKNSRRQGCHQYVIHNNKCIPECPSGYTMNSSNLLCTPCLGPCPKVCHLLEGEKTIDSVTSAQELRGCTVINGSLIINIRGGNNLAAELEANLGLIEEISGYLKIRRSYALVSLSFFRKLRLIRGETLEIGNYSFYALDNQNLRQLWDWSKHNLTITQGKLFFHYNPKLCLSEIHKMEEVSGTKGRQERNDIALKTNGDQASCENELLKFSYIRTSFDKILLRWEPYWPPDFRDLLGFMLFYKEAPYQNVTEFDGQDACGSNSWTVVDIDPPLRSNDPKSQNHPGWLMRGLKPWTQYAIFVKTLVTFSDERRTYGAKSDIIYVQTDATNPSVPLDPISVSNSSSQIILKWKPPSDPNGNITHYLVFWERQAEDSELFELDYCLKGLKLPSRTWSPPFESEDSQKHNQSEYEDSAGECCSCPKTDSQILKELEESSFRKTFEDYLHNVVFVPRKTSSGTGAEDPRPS
Chain of Insulin receptor (Homo sapiens) (P06213 763-1382 limits assumed): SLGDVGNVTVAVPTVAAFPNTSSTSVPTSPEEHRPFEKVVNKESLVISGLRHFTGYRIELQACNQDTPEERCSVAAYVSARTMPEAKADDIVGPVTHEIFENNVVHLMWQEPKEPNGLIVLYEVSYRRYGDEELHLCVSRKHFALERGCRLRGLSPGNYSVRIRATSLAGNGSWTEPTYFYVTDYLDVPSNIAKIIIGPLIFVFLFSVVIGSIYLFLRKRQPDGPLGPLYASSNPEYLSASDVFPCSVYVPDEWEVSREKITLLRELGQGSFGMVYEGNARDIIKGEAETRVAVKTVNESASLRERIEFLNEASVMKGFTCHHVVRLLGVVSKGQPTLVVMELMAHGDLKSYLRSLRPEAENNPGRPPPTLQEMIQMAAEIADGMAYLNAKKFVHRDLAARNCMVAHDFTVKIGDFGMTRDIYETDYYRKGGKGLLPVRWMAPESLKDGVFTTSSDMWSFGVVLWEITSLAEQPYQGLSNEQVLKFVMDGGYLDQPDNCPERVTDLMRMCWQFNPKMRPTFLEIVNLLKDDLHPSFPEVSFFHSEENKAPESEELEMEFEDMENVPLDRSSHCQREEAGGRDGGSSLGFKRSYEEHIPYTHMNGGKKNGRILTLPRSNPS

O=C1C2=C(C(=O)c3c(O)ccc(O)c31)[C@@H](O)[C@@H](O)[C@@H](O)C2
Activity [1]: 76%
Activity [2]: 78%
Activity [3]: 90%
Activity [4]: 100%
Activity [5]: 96%
Activity [6]: 93%
% of MOE kinase hits [7]: 7%
Activity [8]: 97%
Activity [9]: 100%
Activity [10]: 93%
Activity [11]: 100%
% of MOE kinase hits [12]: 7%
Activity [13]: 91%
Activity [14]: 87%
Activity [15]: 96%
Activity [16]: 100%
Activity [17]: 68%
Activity [18]: 53%
Activity [19]: 100%
Activity [20]: 96%
% of MOE kinase hits [21]: 29%
Activity [22]: 88%
Activity [23]: 100%
Activity [24]: 84%
Activity [25]: 87%
Activity [26]: 88%
